CXCR6 block: CXCR6 (human) receptor inhibition | inhibition, % at 20 µM | CHO-K1 PathHunter CXCR6 beta-arrestin, luminescence | O00574 | 0.36% of 360,000 active; in the data active = inhibition above about 34%, passing the limit was not always enough;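 also: antagonist mode with CXCL16 agonist at 10 nM final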
Target sequence (O00574 whole entry, looked up): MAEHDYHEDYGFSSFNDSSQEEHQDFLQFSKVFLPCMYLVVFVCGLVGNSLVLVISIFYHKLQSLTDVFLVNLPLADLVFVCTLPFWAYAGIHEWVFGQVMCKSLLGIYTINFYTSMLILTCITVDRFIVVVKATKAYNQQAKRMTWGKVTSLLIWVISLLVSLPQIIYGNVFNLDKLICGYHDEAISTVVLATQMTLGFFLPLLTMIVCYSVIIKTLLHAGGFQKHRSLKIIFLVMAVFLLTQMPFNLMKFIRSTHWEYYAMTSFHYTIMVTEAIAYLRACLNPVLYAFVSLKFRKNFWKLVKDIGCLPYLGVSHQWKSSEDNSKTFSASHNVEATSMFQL
APJ ag: activates the human apelin receptor APJ; P35414; CHO-K1 APJ PathHunter beta-arrestin, luminescence; 0% DMSO wells, 100% apelin; activation, % at 20 µM; 0.11% of 330,000 active;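 active = activation more than six SD over the plate average, tested at 20 µM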
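Test system: CHO-K1 APJ beta-arrestin complementation cell line. Amount: cell density 1000 per well. Controls: DMSO negative, 10 nM Apelin-13 positive. Signal: luminescent beta-gal fragment complementation, chemiluminescent substrate. Read-out basis: agonist-driven arrestin binding to APJ. Timing: compound stimulation 90 min at 25 °C, detection 60 min.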
EBI2 antag: antagonists of human EBI2 receptor. 0.81% of 360,000 active. AID 651636. P32249. EBI2 beta-arrestin recruitment, luminescence, 7a,25-OHC stimulated. inhibition, % at 5 µM; in the data active = inhibition above about 38%;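 also: enzyme fragment complementation signal reports receptor beta-arrestin coupling in cells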
Target sequence (P32249 whole entry, looked up, the tested form may be a part): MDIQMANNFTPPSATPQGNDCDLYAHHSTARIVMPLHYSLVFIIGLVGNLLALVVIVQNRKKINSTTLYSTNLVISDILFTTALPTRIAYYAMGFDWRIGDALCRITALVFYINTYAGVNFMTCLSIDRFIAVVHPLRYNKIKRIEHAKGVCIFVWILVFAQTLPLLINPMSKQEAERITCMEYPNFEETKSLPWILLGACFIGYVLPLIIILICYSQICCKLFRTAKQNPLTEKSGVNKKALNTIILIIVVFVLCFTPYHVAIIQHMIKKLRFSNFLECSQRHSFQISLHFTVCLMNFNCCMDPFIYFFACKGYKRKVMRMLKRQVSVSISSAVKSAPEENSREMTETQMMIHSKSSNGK
APJ antagonist: antagonists of human APJ apelin receptor; AID 2521; inhibition, % at 20 µM; CHO-K1 APJ beta-arrestin complementation, luminescence; 0.32% of 330,000 active;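 active = inhibition above about 40% at 20 µM, limit read from the data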;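 also: cells challenged with 10 nM apelin-13 agonist together with compound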
m5-HT2A agonist: agonists of mouse serotonin 5-HT2A receptor (HTR2A) | P35363 | CHO-K1 mHTR2A beta-arrestin complementation, luminescence; percent of 30 µM serotonin response | activation, % at 7.6 µM | 0.66% of 360,000 active | AID 624169;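 active = activation above a run cutoff, the mean activation of all tested compounds plus 3 SD, cut at about 14% in these data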
CCR6 antagonist: antagonists of human CCR6 receptor; P51684; CHO-K1 CCR6 PathHunter beta-arrestin, luminescence, CCL20-stimulated; inhibition, % at 20 µM; 0.49% of 340,000 active;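 active = compounds whose inhibition of the agonist-driven luminescence signal at 20 µM reaches about 50%, limit read from the data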;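 also: cells stimulated with CCL20 at 14 nM final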
EBI2 antag conf: EBI2 (human) antagonism, single concentration confirmation. shares compounds with EBI2 antag. EBI2 beta-arrestin luminescence, 7a,25-OHC antagonism. inhibition, % at 5 µM. 29% of 2,400 active. AID 651997;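 active = inhibition of at least 50%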
EBI2 ag: EBI2 agonism counter-screen; activation, % at 5 µM; AID 652000; EBI2-expressing cells, agonist mode, luminescence, 60 min; 0% vehicle, 100% 7α,25-dihydroxycholesterol control; shares compounds with EBI2 antag; 2,400 tested, under 10 active;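 active = activation of at least 50%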
bGal cs: inhibits E. coli beta-galactosidase, counter-screen for EBI2 antagonists; 1% of 2,400 active; purified beta-galactosidase, luminescent Galacton Star, 15 min; inhibition, % at 5 µM; shares compounds with EBI2 antag;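 active = replicate-average signal at least 3 plate SD below neutral wells, shown as high inhibition, flagging enzyme-inhibiting false positives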;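 also: higher means stronger loss of beta-gal luminescence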
Each line names hits and unclear results; the compound was inactive in the other large screens (follow-up assays come after a bar, where shown). Rows were chosen to be rich in hits. Some 2.1% of all compounds tested hit in one or more screens of this group.

CCOC(=O)CN(C(=O)CSc1nnc(CNc2ccc(C)cc2C)o1)c1ccccc1	EBI2 antag 45.5 | EBI2 antag conf inactive | EBI2 ag inactive | bGal cs inactive
Cc1cccc(N2CCN(C(=O)Cc3ccc(Br)cc3)CC2)c1C	EBI2 antag 47 | EBI2 antag conf inactive | EBI2 ag inactive | bGal cs inactive
C/C=C\C=C\C(=O)N1CC2(CC(c3cccc(NC(=O)COc4ccc(Cl)cc4)c3)=NO2)C[C@H]1C(N)=O (stereo partly specified)	EBI2 antag 48.0 | EBI2 antag conf inactive | EBI2 ag inactive | bGal cs inactive
COc1ccc(C(=O)N2CCC(C(=O)c3c(C)cc(C)cc3C)CC2)cc1	EBI2 antag 72 | EBI2 antag conf inactive | EBI2 ag inactive | bGal cs inactive
CCc1ccc(/C=C\C(=O)N2CCCC2)cc1	EBI2 antag 47 | EBI2 antag conf inactive | EBI2 ag inactive | bGal cs inactive
CC(C)Nc1ncnc2c1ncn2[C@H]1CN(Cc2ccc(F)cc2)C[C@@H](CO)O1	EBI2 antag 47 (no result: APJ ag, APJ antagonist, CCR6 antagonist) | EBI2 antag conf 50 | EBI2 ag inactive | bGal cs inactive
Cc1ccc(NC2CCCN(C(=O)c3cc(C(C)C)nn3C)C2)cc1C (stereo unspecified)	none (no result: APJ ag, APJ antagonist, CCR6 antagonist)
CCOC(=O)N1CCN(C(=O)c2cc3ccc(OC)cc3[nH]2)CC1	EBI2 antag 59.4 | EBI2 antag conf inactive | EBI2 ag inactive | bGal cs inactive
CCCCN(C(=O)CCSc1ccc(F)cc1)c1c(N)n(Cc2ccccc2)c(=O)[nH]c1=O	none
COc1ccccc1N1CCN(C(=O)c2cc(-c3ccccc3)on2)CC1	EBI2 antag 63.2 | EBI2 antag conf 54.0 | EBI2 ag inactive | bGal cs inactive
COc1ccc(-n2nc(C(=O)NCC(=O)N3CCCC(C)C3)c3ccccc3c2=O)cc1 (stereo unspecified)	none
Cc1cc(C)c2cc(C(=O)N3CCC(Cc4ccccc4)CC3)[nH]c2c1	EBI2 antag 64 | EBI2 antag conf inactive | EBI2 ag inactive | bGal cs inactive
O=c1c2ccccc2n2c(-c3ccc(C(F)(F)F)cc3)nnc2n1Cc1ccccc1	EBI2 antag 47.4 | EBI2 antag conf inactive | EBI2 ag inactive | bGal cs inactive
Cc1nc(SCc2nc3ccc(Cl)cc3[nH]2)c2oc3ccccc3c2n1	none
CC(C)c1ccccc1OCCNC(=O)c1cncc(Br)c1	EBI2 antag 47 | EBI2 antag conf inactive | EBI2 ag inactive | bGal cs inactive
COc1ccc(CCNc2ccc(C)cc2)cc1	EBI2 antag 54 | EBI2 antag conf inactive | EBI2 ag inactive | bGal cs inactive
CCOc1ccc(N(CC(=O)NCCOc2ccc(C)cc2)S(=O)(=O)c2ccccc2)cc1	EBI2 antag 90.5 | EBI2 antag conf 65.0 | EBI2 ag inactive | bGal cs inactive
O=C(COc1ccc(Br)cc1)N1CCc2ccccc2C1	EBI2 antag 58 | EBI2 antag conf 73 | EBI2 ag inactive | bGal cs inactive
C/C(=N/Nc1ccc([N+](=O)[O-])cc1)c1ccc(C)cc1C	none
O=C(/C=C/c1ccccc1)N1CCCN(C(=O)/C=C/c2ccccc2)CC1	EBI2 antag 79 | EBI2 antag conf 53 | EBI2 ag inactive | bGal cs inactive
CN(C)c1nc(N)c(C#N)c(C#N)c1C#N	none (no result: APJ ag, APJ antagonist)
COCCNC(=S)N(CCO)Cc1cc2cc3c(cc2[nH]c1=O)OCCO3	none
O=C(N/N=C/c1ccccc1[N+](=O)[O-])c1ccc2c(c1)OCCO2	none
Cc1cc(-c2nnc(-c3cccc(Cl)c3)o2)no1	none
CC(C)(C)OC(=O)NCCCCCNC(=O)c1ncn(Cc2ccccc2)c1C(=O)NCCCCCNC(=O)OC(C)(C)C	none
Cc1oc(-c2ccccc2)nc1CS(=O)CC(=O)NC1CCCC1 (stereo unspecified)	none
CCCCCCSc1ccc(-c2nc3ccc(C)cn3c2NCCCC)cc1OC	EBI2 antag 63.4 (no result: APJ ag, APJ antagonist, CCR6 antagonist) | EBI2 antag conf 63.0 | EBI2 ag inactive | bGal cs inactive
Cc1ccc2[nH]c(C(=O)N3CCCC(Nc4ccc(F)cc4)C3)cc2c1 (stereo unspecified)	none
O=C(c1cc(-c2ccccc2)on1)N1CCN(c2ccccc2)CC1	none
CSc1ccc(/C=N/NC(=O)CN2CCN(Cc3ccccc3)CC2)cc1	EBI2 antag 50 | EBI2 antag conf inactive | EBI2 ag inactive | bGal cs inactive
O=C(COc1ccc(Br)cc1)N1CCC(c2ccccc2)C1 (stereo unspecified)	EBI2 antag 87 | EBI2 antag conf 84 | EBI2 ag inactive | bGal cs inactive
O=C(/C=C/c1ccccc1Cl)N1CCN(c2ncccn2)CC1	EBI2 antag 60.0 | EBI2 antag conf inactive | EBI2 ag inactive | bGal cs inactive
CCN(CC)S(=O)(=O)c1ccc2c(c1)nc(SCC(=O)N1CCCCCC1)n2-c1ccc(OC)cc1	EBI2 antag 47.1 | EBI2 antag conf 56.4 | EBI2 ag inactive | bGal cs inactive
CCOc1cc(/C=N/NC(=O)C(=O)NCc2cccnc2)ccc1O	none
COc1ccc(/C=C/C(=O)Nc2ccc(OC)nc2)cc1	EBI2 antag 44 | EBI2 antag conf inactive | EBI2 ag inactive | bGal cs inactive
O=C(/C=C/c1ccc(OCCCF)cc1)NCc1ccc(Cl)c(Cl)c1	EBI2 antag 44.3 | EBI2 antag conf inactive | EBI2 ag inactive | bGal cs inactive
O=C(C[n+]1ccccc1)N/N=C/c1cc(Br)ccc1O	none
CC1Cc2cc(S(=O)(=O)N3CCC(C(=O)N4CCN(c5ccccc5F)CC4)CC3)ccc2N1C(=O)C1CC1 (stereo unspecified)	none
Cc1ccc(Cl)cc1N1CCN(C(=O)Cc2c(C(=O)O)[nH]c3ccccc23)CC1	none
CCO[C@H]1OC(C(=O)NCc2ccccc2)=C[C@@H](C(C)(C)C)[C@@H]1CCCO	none

Screening results: PubChem BioAssay, several laboratories
